From ChEMBL document CHEMBL4433236, “Synthesis and structure activity relationships of a series of 4-amino-1H-pyrazoles as covalent inhibitors of CDK14” (Bioorg Med Chem Lett, 2019)
pIC50: −log10 of the molar value. The source made the active and inactive calls. The rule behind the calls is not given here.

Experiments:
HCT-116 = assay: Antiproliferative activity against human HCT116 cells assessed as reduction in cell viability after 72 hrs by cell titer glo-based luminescence assay; format: functional; details: HCT-116, 72 h
[1] = target: Cyclin-dependent kinase 14/Cyclin-Y (Homo sapiens, UniProt O94921); assay: Inhibition of recombinant GST-tagged human full length CDK14/cyclin Y (2 to end residues) preincubated for 30 mins by Lantha screen eu binding assay; format: protein-complex assay
Method in brief: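 CDK14 binding was measured in a LanthaScreen binding assay. IC50 is the average of three replicates, reported ± standard error.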

[2] = target: T1, Cyclin-dependent kinase 14 (Homo sapiens, UniProt O94921); assay: Inhibition of FLAG-tagged CDK14 (unknown origin) expressed in human HEK293 cells assessed as blocking of CDK14 pulldown incubated for 4 hrs by biotinylated JNK-IN- based pull down assay; format: cell-based
Method in brief: (§1)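 Cells were treated with compound at various doses for 4 h and then lysed. Lysates were incubated with biotinylated JNK-IN-7 and captured on streptavidin-coated beads. CDK14 capture was detected by western blot.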

[3] = target: T1, Cyclin-dependent kinase 14; assay: Inhibition of FLAG-tagged CDK14 (unknown origin) expressed in human HEK293 cells assessed as blocking of CDK14 pulldown at 500 to 1000 nM incubated for 4 hrs by biotinylated JNK-IN- based pull down assay; format: cell-based; method in brief: as §1
[4] = target: T1, Cyclin-dependent kinase 14; assay: Inhibition of FLAG-tagged CDK14 (unknown origin) expressed in human HEK293 cells assessed as blocking of CDK14 pulldown up to 1000 nM incubated for 4 hrs by biotinylated JNK-IN- based pull down assay; format: cell-based; method in brief: as §1
[5] = target: Cyclin-dependent kinase 18 (Homo sapiens) (UniProt Q07002); assay: Inhibition of CDK18 in human HCT116 cells at 1 uM incubated for 4 hrs by KINATIV live cell profiling protocol based assay
Method in brief: (§2)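 Cellular kinase selectivity was profiled on the KiNativ platform, with compounds tested at 1 μM.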

[6] = target: Cyclin-dependent kinase 17 (Homo sapiens) (UniProt Q00537); assay: Inhibition of CDK17 in human HCT116 cells at 1 uM incubated for 4 hrs by KINATIV live cell profiling protocol based assay; method in brief: as §2
CDK2/Cyclin-Y = CDK2/Cyclin-Y (Homo sapiens, UniProt P24941+Q8ND76); assay: Inhibition of recombinant NanoLuc-tagged CDK2/cyclin Y expressed in human HCT116 cells at 1 uM incubated for 20 to 24 hrs by NanoBRET assay; format: cell-based
[7] = target: Cyclin-dependent kinase 16 (Homo sapiens) (UniProt Q00536); assay: Inhibition of CDK16 in human HCT116 cells at 1 uM incubated for 4 hrs by KINATIV live cell profiling protocol based assay; method in brief: as §2
Chain of Cyclin-dependent kinase 16 (Homo sapiens) (Q00536 whole entry): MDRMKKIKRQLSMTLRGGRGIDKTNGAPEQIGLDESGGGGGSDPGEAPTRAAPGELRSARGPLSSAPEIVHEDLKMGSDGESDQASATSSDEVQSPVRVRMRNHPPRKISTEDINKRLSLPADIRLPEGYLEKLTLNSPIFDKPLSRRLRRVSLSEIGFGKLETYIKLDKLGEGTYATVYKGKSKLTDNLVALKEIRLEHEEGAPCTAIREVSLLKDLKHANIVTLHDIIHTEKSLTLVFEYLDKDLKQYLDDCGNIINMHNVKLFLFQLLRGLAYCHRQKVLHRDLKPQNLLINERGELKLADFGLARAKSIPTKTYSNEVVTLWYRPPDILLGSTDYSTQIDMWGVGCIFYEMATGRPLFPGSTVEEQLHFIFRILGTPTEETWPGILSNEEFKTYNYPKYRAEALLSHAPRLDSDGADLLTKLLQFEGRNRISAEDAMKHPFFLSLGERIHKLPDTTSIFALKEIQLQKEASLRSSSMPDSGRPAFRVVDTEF

T1 sequence (O94921 whole entry): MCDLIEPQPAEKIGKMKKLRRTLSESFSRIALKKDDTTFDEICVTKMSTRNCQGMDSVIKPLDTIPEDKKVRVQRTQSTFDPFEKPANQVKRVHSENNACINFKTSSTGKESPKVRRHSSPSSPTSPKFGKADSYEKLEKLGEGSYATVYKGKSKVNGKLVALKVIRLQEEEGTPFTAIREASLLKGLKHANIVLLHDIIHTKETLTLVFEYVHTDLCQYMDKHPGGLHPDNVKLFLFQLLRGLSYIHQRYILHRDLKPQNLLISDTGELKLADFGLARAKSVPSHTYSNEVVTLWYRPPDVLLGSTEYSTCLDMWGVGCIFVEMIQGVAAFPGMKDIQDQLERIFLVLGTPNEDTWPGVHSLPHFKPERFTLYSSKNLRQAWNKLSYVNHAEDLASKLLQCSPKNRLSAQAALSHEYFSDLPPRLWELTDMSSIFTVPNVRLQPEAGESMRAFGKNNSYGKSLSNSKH
Chain of Cyclin-dependent kinase 14/Cyclin-Y (O94921 whole entry): as above
Chain of Cyclin-dependent kinase 14/Cyclin-Y (Q8ND76 whole entry, further chain): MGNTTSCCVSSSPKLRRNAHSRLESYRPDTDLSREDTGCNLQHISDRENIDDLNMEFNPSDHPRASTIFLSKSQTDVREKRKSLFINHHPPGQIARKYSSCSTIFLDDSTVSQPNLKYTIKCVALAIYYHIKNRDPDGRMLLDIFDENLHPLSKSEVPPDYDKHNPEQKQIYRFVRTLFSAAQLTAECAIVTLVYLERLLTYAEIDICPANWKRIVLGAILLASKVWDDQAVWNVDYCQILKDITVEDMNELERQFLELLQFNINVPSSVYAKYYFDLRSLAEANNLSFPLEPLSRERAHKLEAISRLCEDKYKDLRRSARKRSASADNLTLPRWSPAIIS
Chain of Cyclin-dependent kinase 17 (Homo sapiens) (Q00537 whole entry, looked up): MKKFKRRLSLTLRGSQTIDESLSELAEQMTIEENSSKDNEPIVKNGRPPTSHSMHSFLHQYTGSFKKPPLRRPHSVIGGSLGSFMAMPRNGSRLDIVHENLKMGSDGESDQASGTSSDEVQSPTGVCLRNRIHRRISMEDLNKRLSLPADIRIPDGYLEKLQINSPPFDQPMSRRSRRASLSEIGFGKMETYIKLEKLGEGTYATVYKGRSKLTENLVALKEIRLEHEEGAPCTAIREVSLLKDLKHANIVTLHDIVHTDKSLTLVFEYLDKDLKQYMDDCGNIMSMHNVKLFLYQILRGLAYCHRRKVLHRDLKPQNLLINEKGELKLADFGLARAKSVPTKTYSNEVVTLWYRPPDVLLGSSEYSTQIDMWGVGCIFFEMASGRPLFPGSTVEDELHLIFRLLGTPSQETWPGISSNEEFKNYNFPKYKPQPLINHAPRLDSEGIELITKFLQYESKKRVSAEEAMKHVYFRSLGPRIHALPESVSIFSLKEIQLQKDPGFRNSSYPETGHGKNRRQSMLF
Chain of Cyclin-dependent kinase 18 (Homo sapiens) (Q07002 whole entry): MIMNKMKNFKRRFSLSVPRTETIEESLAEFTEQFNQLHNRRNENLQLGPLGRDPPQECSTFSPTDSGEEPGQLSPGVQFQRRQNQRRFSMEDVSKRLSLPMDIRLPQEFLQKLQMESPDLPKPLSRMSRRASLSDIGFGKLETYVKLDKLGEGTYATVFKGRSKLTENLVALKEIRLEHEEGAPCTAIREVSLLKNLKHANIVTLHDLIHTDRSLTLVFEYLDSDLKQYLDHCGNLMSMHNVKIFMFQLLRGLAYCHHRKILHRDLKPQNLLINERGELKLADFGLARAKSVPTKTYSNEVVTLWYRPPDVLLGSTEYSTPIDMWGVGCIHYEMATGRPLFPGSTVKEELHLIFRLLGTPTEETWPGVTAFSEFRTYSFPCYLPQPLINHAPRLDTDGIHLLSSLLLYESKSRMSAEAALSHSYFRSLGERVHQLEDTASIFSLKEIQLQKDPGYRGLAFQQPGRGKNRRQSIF

| SMILES | pIC50 (HCT-116) | pIC50 [1] | pIC50 [2] | also measured |
| --- | --- | --- | --- | --- |
| Cc1cc(NC(=O)c2cccc(NC(=O)/C=C/CN(C)C)c2)ccc1NC(=O)c1n[nH]cc1NC(=O)c1c(Cl)cccc1Cl | 6.49 | < 6.00 | – | – |
| CN(C)C/C=C/C(=O)Nc1cccc(S(=O)(=O)N2CCC(NC(=O)c3n[nH]cc3NC(=O)c3ccccc3)CC2)c1 | 6.36 | 8.52 | 6.00 | – |
| CN(C)C/C=C/C(=O)Nc1cccc(C(=O)Nc2ccc(NC(=O)c3n[nH]cc3NC(=O)c3c(Cl)cccc3Cl)cc2)c1 | 7.42 | – | 6.00 | inhibition [3]: Active |
| C=CC(=O)Nc1cccc(C(=O)N2CCC(NC(=O)c3n[nH]cc3NC(=O)c3c(Cl)cccc3Cl)CC2)c1 | 7.49 | 7.35 | – | inhibition [3]: Active |
| C=CC(=O)Nc1cccc(C(=O)Nc2ccc(NC(=O)c3n[nH]cc3NC(=O)c3c(Cl)cccc3Cl)c(C)c2)c1 | – | < 6.00 | – | – |
| CN(C)CC/C=C/C(=O)Nc1ccc(S(=O)(=O)N2CC[C@@H](NC(=O)c3n[nH]cc3NC(=O)c3c(Cl)cccc3Cl)C2)cc1 | < 5.00 | 7.39 | < 6.00 | inhibition [4]: Active |
| CN(C)C/C=C/C(=O)Nc1cccc(S(=O)(=O)N2CCC(NC(=O)c3n[nH]cc3NC(=O)c3c(Cl)cc(Cl)cc3Cl)CC2)c1 | 5.23 to 5.94 | – | – | inhibition [5]: > 75%; inhibition [6]: > 75%; pIC50 (CDK2/Cyclin-Y): 6.59; inhibition [7]: > 90% |
